# Source: ChEMBL document CHEMBL4825692, “Benzofuranyl-2-imidazoles as imidazoline I2 receptor ligands for Alzheimer's disease” (Eur J Med Chem, 2021)
# Legend:
# [1] = Displacement of [3H]clonidine from imidazoline I1 receptor high affinity site in human hypothalamic membranes measured after 30 mins by liquid scintillation counting spectrometry; format: cell membranes, Hypothalamus, Membrane
# [2] = Displacement of [3H]clonidine from imidazoline I1 receptor low affinity site in human hypothalamic membranes measured after 30 mins by liquid scintillation counting spectrometry; format: cell membranes, Hypothalamus, Membrane
# CAPAN-1 = assay: Cytotoxicity against human CAPAN-1 cells at 100 uM by real time IncuCyte proliferation assay; format: cell-based; settings: capan-1, 100 µM
# Method in brief: (§1)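 Adherent lines (LN-229, Capan-1, HCT-116, NCI-H460) seeded at 500–1500 cells/well and treated after overnight attachment. Suspension lines (HL-60, K-562, Z-138, DND-41) seeded at 2500–5500 cells/well directly with compound. Highest concentration 100 μM; proliferation tracked by real-time IncuCyte imaging over 72 h at 37 °C.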
# [3] = Cytotoxicity against human DND41 cells at 100 uM by real time IncuCyte proliferation assay; format: cell-based; settings: dnd41, 100 µM; method in brief: as §1
# [4] = Displacement of [3H]2-BFI from imidazoline I2 receptor low affinity site in post-mortem human brain frontal cortex membrane two site model measured after 45 mins by liquid scintillation counting spectrometry
# Homo sapiens [5] = organism: Homo sapiens; assay: Selectivity index, ratio of pKi for displacement of [3H]2-BFI from imidazoline I2 receptor in post-mortem human brain frontal cortex membrane to pKi for displacement of [3H]-RX821002 from adrenergic alpha 2 receptor in post-mortem human brain frontal cortex membrane; format: cell membranes
# [6] = molecular target: T1, Adrenergic receptor alpha-2 (Homo sapiens, UniProt P08913+P18825+P18089); assay: Displacement of [3H]-RX821002 from adrenergic alpha 2 receptor in post-mortem human brain frontal cortex membrane measured after 30 mins by liquid scintillation counting spectrometry; format: cell membranes
# T1 sequence (P08913 whole entry): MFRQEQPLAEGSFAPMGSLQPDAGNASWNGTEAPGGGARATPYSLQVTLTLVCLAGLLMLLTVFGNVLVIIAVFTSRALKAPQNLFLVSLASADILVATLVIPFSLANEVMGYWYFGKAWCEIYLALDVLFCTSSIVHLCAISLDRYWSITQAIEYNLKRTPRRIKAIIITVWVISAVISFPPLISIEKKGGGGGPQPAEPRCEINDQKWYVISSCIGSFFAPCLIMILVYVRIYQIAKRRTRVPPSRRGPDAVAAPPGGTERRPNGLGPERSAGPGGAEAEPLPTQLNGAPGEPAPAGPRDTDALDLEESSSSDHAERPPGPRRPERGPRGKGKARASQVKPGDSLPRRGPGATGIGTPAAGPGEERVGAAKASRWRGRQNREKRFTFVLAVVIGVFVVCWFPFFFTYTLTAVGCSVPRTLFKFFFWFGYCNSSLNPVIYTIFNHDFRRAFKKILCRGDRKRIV
# T1 sequence (P18825 whole entry): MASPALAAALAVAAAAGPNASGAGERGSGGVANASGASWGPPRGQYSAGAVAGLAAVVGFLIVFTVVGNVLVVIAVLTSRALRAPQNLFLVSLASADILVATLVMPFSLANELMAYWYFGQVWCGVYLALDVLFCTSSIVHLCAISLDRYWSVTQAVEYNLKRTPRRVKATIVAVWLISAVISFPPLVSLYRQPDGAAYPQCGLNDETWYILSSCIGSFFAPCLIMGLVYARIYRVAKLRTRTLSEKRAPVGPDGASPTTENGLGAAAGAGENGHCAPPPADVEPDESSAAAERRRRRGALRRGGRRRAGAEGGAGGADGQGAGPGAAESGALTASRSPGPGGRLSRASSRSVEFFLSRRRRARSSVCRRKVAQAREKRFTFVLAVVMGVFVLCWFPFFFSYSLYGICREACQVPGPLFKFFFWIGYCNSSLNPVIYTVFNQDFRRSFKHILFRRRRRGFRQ
# T1 sequence (P18089 whole entry): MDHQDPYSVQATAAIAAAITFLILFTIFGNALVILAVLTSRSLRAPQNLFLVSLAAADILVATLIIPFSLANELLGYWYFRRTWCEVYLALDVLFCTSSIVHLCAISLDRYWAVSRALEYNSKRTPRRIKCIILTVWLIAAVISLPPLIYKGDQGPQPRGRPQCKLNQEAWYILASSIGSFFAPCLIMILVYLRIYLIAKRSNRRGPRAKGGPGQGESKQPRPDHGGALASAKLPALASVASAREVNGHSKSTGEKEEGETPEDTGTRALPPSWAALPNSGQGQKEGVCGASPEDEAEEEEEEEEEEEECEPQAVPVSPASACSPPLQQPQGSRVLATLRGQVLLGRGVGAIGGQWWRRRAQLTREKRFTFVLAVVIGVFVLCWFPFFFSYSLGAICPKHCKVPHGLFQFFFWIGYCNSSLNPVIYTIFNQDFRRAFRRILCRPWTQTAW
# [7] = Permeability of compound by PAMPA-BBB assay; format: ADME
# LN-229 = assay: Cytotoxicity against human LN-229 cells at 100 uM by real time IncuCyte proliferation assay; format: cell-based; settings: ln-229, 100 µM; method in brief: as §1
# Homo sapiens [8] = organism: Homo sapiens; assay: Displacement of [3H]2-BFI from imidazoline I2 receptor in post-mortem human brain frontal cortex membrane assessed as occupancy at high affinity site measured after 45 mins by liquid scintillation counting spectrometry
# [9] = Displacement of [3H]2-BFI from imidazoline I2 receptor in post-mortem human brain frontal cortex membrane one site model measured after 45 mins by liquid scintillation counting spectrometry
# HL-60 = assay: Cytotoxicity against human HL-60 cells at 100 uM by real time IncuCyte proliferation assay; format: cell-based; settings: hl-60, 100 µM; method in brief: as §1
# Z-138 = assay: Cytotoxicity against human Z138 cells at 100 uM by real time IncuCyte proliferation assay; format: cell-based; settings: z-138, 100 µM; method in brief: as §1
# K562 = assay: Cytotoxicity against human K562 cells at 100 uM by real time IncuCyte proliferation assay; format: cell-based; settings: k562, 100 µM; method in brief: as §1
# NCI-H460 = assay: Cytotoxicity against human NCI-H460 cells at 100 uM by real time IncuCyte proliferation assay; format: cell-based; settings: nci-h460, 100 µM; method in brief: as §1
# [10] = Displacement of [3H]2-BFI from imidazoline I2 receptor high affinity site in post-mortem human brain frontal cortex membrane two site model measured after 45 mins by liquid scintillation counting spectrometry
# HCT-116 = assay: Cytotoxicity against human HCT-116 cells at 100 uM by real time IncuCyte proliferation assay; format: cell-based; settings: hct-116, 100 µM; method in brief: as §1
SMILES,Ki [1] [µM],Ki [2] [µM],pKi [4],Selectivity Index (Homo sapiens [5]),pKi [6],Papp [7] [×10⁻⁶ cm/s],Activity (Homo sapiens [8]) [%],pKi [9],pKi [10],Activity (CAPAN-1),Activity [3],Activity (LN-229),Activity (HL-60),Activity (Z-138),Activity (K562),Activity (NCI-H460),Activity (HCT-116)
COc1nc(C)nc(Cl)c1NC1=NCCN1 [MOXONIDINE],0.0002,12,,,,,,,,,,,,,,,
c1ccc2oc(C3=NCCN3)cc2c1,,,7.15,5370,4.58,6.1,58,8.31,9.08,Non-Toxic,Non-Toxic,Non-Toxic,Non-Toxic,Non-Toxic,Non-Toxic,Non-Toxic,Non-Toxic
CCn1ccnc1-c1cc2ccc(OC)cc2o1.Cl,,,5.11,123,3.17,14.8,12,5.26,9.13,Non-Toxic,Non-Toxic,Non-Toxic,Non-Toxic,Non-Toxic,Non-Toxic,Non-Toxic,Non-Toxic
CCn1ccnc1-c1cc2ccccc2o1.Cl,,,4.72,19,3.77,19.2,22,5.05,7.09,Non-Toxic,Non-Toxic,Non-Toxic,Non-Toxic,Non-Toxic,Non-Toxic,Non-Toxic,Non-Toxic
Cl.Cn1ccnc1-c1cc2ccccc2o1,,,5.35,170,3.75,17.4,38,5.98,6.99,Non-Toxic,Non-Toxic,Non-Toxic,Non-Toxic,Non-Toxic,Non-Toxic,Non-Toxic,Non-Toxic
c1ccc2c(c1)OCC(C1=NCCN1)O2 (centres undefined) [IDAZOXAN],,,5.76,,,3.3,40,7.41,7.87,Non-Toxic,Non-Toxic,Non-Toxic,Non-Toxic,Non-Toxic,Non-Toxic,Non-Toxic,Non-Toxic

# Continued, in another order:
Ki [1] [µM],Ki [2] [µM],pKi [4],Selectivity Index (Homo sapiens [5]),pKi [6],Papp [7] [×10⁻⁶ cm/s],Activity (Homo sapiens [8]) [%],pKi [9],pKi [10],SMILES,Activity (CAPAN-1),Activity [3],Activity (LN-229),Activity (HL-60),Activity (Z-138),Activity (K562),Activity (NCI-H460),Activity (HCT-116)
,,,295,3.94,8.3,,6.41,,COc1ccc2oc(-c3ncc[nH]3)cc2c1.Cl,Non-Toxic,Non-Toxic,Non-Toxic,Non-Toxic,Non-Toxic,Non-Toxic,Non-Toxic,Non-Toxic
,,5.85,23,4.92,20.3,20,6.28,8.63,Brc1ccc2oc(-c3ncc[nH]3)cc2c1.Cl,Non-Toxic,Non-Toxic,Non-Toxic,Non-Toxic,Non-Toxic,Non-Toxic,Non-Toxic,Non-Toxic
,,4.6,11,3.84,0.32,29,4.87,9.57,Cl.Oc1ccc2oc(-c3ncc[nH]3)cc2c1,Non-Toxic,Non-Toxic,Non-Toxic,Non-Toxic,Non-Toxic,Non-Toxic,Non-Toxic,Non-Toxic
,,4.16,6,4.21,12.4,35,4.96,6.95,CCn1ccnc1-c1cc2cc(OC)ccc2o1.Cl,Non-Toxic,Non-Toxic,Non-Toxic,Non-Toxic,Non-Toxic,Non-Toxic,Non-Toxic,Non-Toxic
,,4.58,741,3.01,7.6,46,5.88,6.77,COc1ccc2cc(-c3ncc[nH]3)oc2c1.Cl,Non-Toxic,Non-Toxic,Non-Toxic,Non-Toxic,Non-Toxic,Non-Toxic,Non-Toxic,Non-Toxic
,,,52,3.76,0.1,,5.48,,Cl.Oc1ccc2cc(-c3ncc[nH]3)oc2c1,Non-Toxic,Non-Toxic,Non-Toxic,Non-Toxic,Non-Toxic,Non-Toxic,Non-Toxic,Non-Toxic
